Screens (PubChem BioAssay)
Apaf1 activ = human Apaf-1 activation | O14727 | Apaf-1 apoptosome caspase-3 activation, DEVD-Rh110 fluorescence; stronger effect = lower value | activity change, negative = activation, % at 20 µM | hit rate 0.31% among 330,000 | AID 489031;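 active means activity change at or below -40% at 20 µM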
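Material: biochemical Apaf-1 apoptosome reconstitution; Medium: 20 mM HEPES buffer, pH 7.5, containing CHAPS and BSA; Reagent: dATP, cytochrome c, and (Z-DEVD)2-Rh110 caspase-3 substrate; Times: 30 min preincubation, 50 min reaction, room temperature; Signal: Rh110 fluorescence, excitation 480 nm, emission 540 nm; Measure: Caspase-3 activity via Apaf-1.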
Rh110 interf act = counter-screen for Apaf-1 activators: fluorescence interference | Rh110 fluorescence interference, quenched caspase reaction, Ex480/Em540 | shares compounds with Apaf1 activ | AID 504616 | fluorescence interference (activity change), % at 20 µM, hits read low | 980 tested, under 10 active;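 active means mean activity change at or below -40% when tested at 20 µM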
Apaf-1 act conf2 = Apaf-1 (human) activation, single-dose confirmed. shares compounds with Apaf1 activ. reconstituted apoptosome caspase-3 activity, DEVD-Rh110 fluorescence; stronger effect = lower value. activity change, negative = activation, % at 20 µM. hit rate 5% among 980;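 active means mean activity change at or below -40%, meaning activation of 40% or more, at 20 µM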
Apaf1 act interf = shows fluorescence interference in the Apaf-1 activator assay format | shares compounds with Apaf1 activ | fluorescence interference counterscreen | EC50, µM | 55 tested, under 10 active | AID 588592; call rule not given here
Active calls of the source: *. Not all results are given here.

SMILES | Apaf1 activ | others
Cc1cc(=O)n(-c2ccc3ccccc3n2)[nH]1 | 86
Cc1cccc(S(=O)(=O)C(C#N)c2nc3ccccc3nc2N2CCCC2)c1 (stereo unspecified) | 55
CCCn1nnc(NC(=O)c2ccc(-c3cccc(Cl)c3)o2)n1 | -44* | Rh110 interf act=-4;Apaf-1 act conf2=10
CCC[C@@H](CN1CCC[C@H]1CN1C(N)=NC[C@@H]1Cc1ccccc1)N1C[C@@H]([C@H](C)CC)N(CCCC2CCCC2)C1=N | 77
O=C1N/C(=C\c2ccc(O)cc2)C(=O)c2ccccc21 | 97
CC(=O)Nc1ccc(NC(=O)C2CCCN2C(=O)Nc2ccc(F)cc2)cc1 (stereo unspecified) | -208* | Rh110 interf act=4;Apaf-1 act conf2=15
COc1cccc2sc3cc(C#CC4(O)CCCCC4)ccc3c(=O)c12 | 40
CCn1c(SCC(=O)c2ccc(F)cc2)nnc1-c1ccoc1C | -223* | Rh110 interf act=-3;Apaf-1 act conf2=9
CC(C)(C)C(=O)[C@@H]1[C@@H]2C(=O)N(C3CCCCC3)C(=O)[C@@H]2[C@H]2c3ccccc3C=CN12 | 64
O=C1C(=O)c2ccccc2C(O)=C1CCCCl | 83
COc1ccc(OC)c(NC(=O)CS(=O)(=O)Cc2nc(-c3ccccc3C)oc2C)c1 | -50* | Rh110 interf act=2;Apaf-1 act conf2=4
CC1=CC2=NC(=O)/C(=C/c3coc4ccc(Cl)cc4c3=O)C(=N)N2O1 | -522* | Rh110 interf act=-14;Apaf-1 act conf2=11
COc1ccc(N2C(=O)CCC(C(=O)O)C2c2ccccc2OC)cc1 (stereo unspecified) | -172* | Rh110 interf act=-2;Apaf-1 act conf2=6
COc1ccc(NC(=O)C(c2ccccn2)N(C(C)=O)c2ccc(C)cc2)cc1 (stereo unspecified) | -415* | Rh110 interf act=8;Apaf-1 act conf2=6
COCCN(Cc1ccccc1)C(=O)c1cccc(S(=O)(=O)N2CCN(c3ccccc3)CC2)c1 | 43
COc1ccc(OC)c(Nc2cc3ccccc3c(=O)[nH]2)c1 | 97
Clc1ccc(C2=Nn3c(nnc3-c3n[nH]c4c3CCC4)SC2)cc1Cl | 43
CCN(CC)CCN(C(=O)c1ccc2c(c1)CCCC2)c1nc2cc(OC)c(OC)cc2s1 | 48
NC1=Nc2cccc3cccc1c23 | 67
C=C(C)Cc1c(C)c(C#N)c2[nH]c3ccccc3n2c1=O | 62
CC(=O)Oc1ccc(/C=C2/C(=O)N(c3ccccc3)N=C2C)cc1 | 91
O=C(CC1Nc2cccc3cccc(c23)NC1=O)Nc1ccccc1 (stereo unspecified) | 96
CCOC(=O)c1c(C)oc2c1c(C=NCCC(=O)O)c(O)c1ccccc12 | 81
O=C(NCc1ccccn1)c1cccc(NS(=O)(=O)c2cccc(F)c2)c1 | -43* | Rh110 interf act=0;Apaf-1 act conf2=9
C[C@@H]1CN([C@@H](C)CO)C(=O)c2cc(NC(=O)Nc3ccc(F)cc3)ccc2O[C@@H]1CN(C)Cc1ccc(Oc2ccccc2)cc1 | 42
SMILES | Apaf1 activ | others
CN(C)CCCN(C(=O)c1ccc(S(=O)(=O)N2CCc3ccccc3C2)cc1)c1nc2ccc(F)cc2s1 | 70
O=[N+]([O-])c1cccc(C=Nc2cccc3ccccc23)c1O | 93
CCC1CCc2sc(C(=O)NCC(c3ccccc3OC)N3CCCC3)cc2C1 (stereo unspecified) | 49
COc1ccc(-n2nc3c(N4CCC(C(=O)NCc5ccccc5C)CC4)nnc(C)c3c2C)cc1 | 59
Cc1ccccc1C(=O)c1cccn1CC(=O)NCc1ccc(Cl)cc1 | -92* | Rh110 interf act=7;Apaf-1 act conf2=16
CCC1Nc2ncnc(N3CCN(c4ccccc4)CC3)c2N(Cc2ccccc2)C1=O (stereo unspecified) | 60
Nc1ccc(O)c2ccccc12 | 68
CC1(OC(=O)c2cccs2)C(=O)C=C2C=C3CCCN3C=C2C1=O (stereo unspecified) | 62
COc1ccccc1C1Nc2cccc3cccc(c23)N1 | 51
CCOc1cc(/C=C/C(=O)Nc2ccc(C(=O)NCCN(CC)CC)cc2)ccc1OCC(C)C | 47 | Apaf1 act interf=>100
O=C(CN(Cc1cccs1)C(=O)CNS(=O)(=O)c1ccc(Cl)cc1)NCC1CCCO1 (stereo unspecified) | -292* | Rh110 interf act=1;Apaf-1 act conf2=9
CCCN(CC(=O)Nc1ccccc1OC)C(=O)c1cc(S(=O)(=O)NCc2ccccc2)ccc1C | 62
CN(C)c1ccc(NC2=C(Cl)C(=O)c3ccccc3C2=O)cc1 | 43
CSc1ccc2c(c1)N(CCC1CCCCN1C)c1ccccc1S2 (stereo unspecified) | 55
Cc1oc2c(c1C(=O)O)C(=O)c1ccccc1C2=O | 79
Cc1cc(C)n(CCNC(=O)C2CCC(=O)N(CCc3cccc(F)c3)C2)n1 (stereo unspecified) | -456* | Rh110 interf act=14;Apaf-1 act conf2=16
Fc1cccc(CCN2CCNC[C@H]2Cc2cccc3ccccc23)c1 | 43
Cc1c(CCO)c(=O)[nH]n1S(=O)(=O)c1cccc(C(F)(F)F)c1 | -92* | Rh110 interf act=11;Apaf-1 act conf2=15
Clc1ccc(-c2nnc3sc(Cc4cccs4)nn23)cc1 | 58
Cc1cccc(NC(=O)NCc2ccc3c(c2)cc(C)n3C)c1 | 54
NS(=O)(=O)c1cccc(NC(=O)CCS(=O)(=O)c2ccc(Cl)cc2)c1 | -254* | Rh110 interf act=2;Apaf-1 act conf2=3
CC(C)n1cnc2c(NCc3ccccc3)cc(N[C@H](C)CO)cc21 | 97
Cn1c(=O)c2c(nc(CN3CCc4ccccc4C3)n2Cc2cccc(Cl)c2)n(C)c1=O | 51
CC[C@@H](C)[C@H](CNC)NC[C@@H](Cc1cccc2ccccc12)NCCc1cccc(C(F)(F)F)c1 | 70
Cc1cc(NC(=O)CSCC(=O)Nc2ccc(C)c(C)c2)no1 | 54
SMILES | Apaf1 activ | others
O=c1[nH]c(N2CCOCC2)cc2ccccc12 | 93
CCN(CC)c1ccc(/C=N/N=C(N)N)c(O)c1 | -156* | Rh110 interf act=-3;Apaf-1 act conf2=9
Cc1cc2ccccc2n1CCNC(=O)C1CCCCC1 | 44
COc1cccc(-c2sc3ccc(OC)cc3c2-c2ccc(OCCN3CCCC3)cc2)c1 | 70
CN(C)c1ccc(N/C=C/C(=O)C(C)(C)C)cc1 | 53
C[C@H](CO)N1C[C@H](C)[C@@H](CN(C)CC2CCCCC2)Oc2c(NC(=O)CCC(F)(F)F)cccc2C1=O | 41
Cc1ccc(CNc2ccc(O)cc2)cc1 | 94
COC(=O)c1ccc(-c2ccc(C(c3c(C)[nH][nH]c3=O)c3c(C)[nH][nH]c3=O)o2)cc1 | 44
c1ccc(CC2CCN(c3nc4ccccc4n4nnnc34)CC2)cc1 | 58
C/C=C(\C)C(=O)NCCN1C2=NC[C@@H](Cc3ccccc3)N2C[C@@H]1Cc1ccc(OC)cc1 | 40
COc1ccc(-c2oc3ncnc(NCCN4CCOCC4)c3c2-c2ccc(OC)cc2)cc1 | 42
COc1ccc(-c2sc3ccccc3c2-c2ccc(OCCN3CCCCC3)cc2)cc1 | 55
COc1ccccc1NC(=O)C1=C(C)Nc2nnnn2C1c1cccc(C)c1 (stereo unspecified) | -71* | Rh110 interf act=6;Apaf-1 act conf2=14
O=c1[nH]c(Nc2ccc(F)cc2)cc2ccccc12 | 95
O=C(NCCO)Nc1ccc2nc(-c3ccco3)c(-c3ccco3)nc2c1 | 71
COc1ccc(-c2nc3nc(C)c(Cc4ccccc4)c(=O)n3[nH]2)cc1 | 49 | Apaf1 act interf=>100
COc1ccccc1/C=C/C(=O)OCC(=O)NC1CCS(=O)(=O)C1 (stereo unspecified) | -78* | Rh110 interf act=-5;Apaf-1 act conf2=5
COc1ccc(-c2sc3cc4c(cc3c2C#CC2(N)CCCCC2)OCO4)cc1 | 72
COc1ccc(CN2C(=O)Cc3c2nc(N)c2c(N)nc(N4CCCCC4)c(C#N)c32)cc1 | 51
